Measurements reported in ChEMBL document CHEMBL4138150, “Quinoline derivatives bearing pyrazole moiety: Synthesis and biological evaluation as possible antibacterial and antifungal agents” (2018).
Values after ≈ are worked out from the molar mass of the structure shown.

How the values were obtained:
Shigella flexneri [1] = test: Antimicrobial activity against Shigella flexneri RCMB 0100542 after overnight incubation by macro-tube dilution technique; assay type: functional
In short: (§1)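 Macro-tube twofold dilution following NCCLS guidance, run in nutrient broth. The first tube held 10 mg compound in 2.0 mL DMSO and was serially halved 1:1 into 1.0 mL broth through tube 14; tube 15 was the control. The inoculum was suspended to turbidity in 5.0 mL broth, 0.2 mL was diluted into 40 mL, and 1.0 mL was added per tube. Tubes were incubated overnight at 37 °C. MIC was the lowest concentration with no growth.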

Aspergillus clavatus [2] = test: Antimicrobial activity against Aspergillus clavatus RCMB 02593 after 72 hrs by macro-tube dilution technique; assay type: functional; details: RCMB 02593, 72 h
In short: (§2)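 Twofold macro-tube dilution following NCCLS guidance, run in malt extract broth. 10 mg compound in 2.0 mL DMSO in tube 1 was serially diluted 1:1 through tube 14 into 1.0 mL broth; tube 15 was the control. Culture was suspended to turbidity in 5.0 mL broth, 0.2 mL was diluted into 40 mL, and 1.0 mL was added per tube. Incubation was 72 h at 30 °C. MIC was the lowest concentration with no growth.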

Aspergillus fumigatus [3] = test: Antimicrobial activity against Aspergillus fumigatus RCMB 02564 after 72 hrs by macro-tube dilution technique; assay type: functional; details: RCMB 02564, 72 h; in short: as §2
[4] = tested on: Staphylococcus epidermidis; test: Potency index, ratio of Amphotericin B IC50 to compound IC50 for Staphylococcus epidermidis RCMB 010024; assay type: functional
Staphylococcus aureus [5] = test: Antimicrobial activity against Staphylococcus aureus RCMB 010027 after overnight incubation by macro-tube dilution technique; assay type: functional; in short: as §1
Staphylococcus aureus [6] = test: Antimicrobial activity against Staphylococcus aureus RCMB 010027 assessed as diameter of zone inhibition at 5 mg/ml after 24 hrs by agar well diffusion assay; assay type: functional; details: RCMB 010027, 24 h, read-out: DIZ
In short: (§3)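 Agar well diffusion: 100 µL of 1 x10^8 CFU/mL bacteria was spread on nutrient agar. 10 mm wells received 100 µL of compound at 5 mg/mL in DMSO, or ampicillin or gentamycin standards at 1 mg/mL. DMSO served as negative control. Plates were incubated 24 h at 37 °C. Inhibition zone diameter (mm) was measured as the mean of triplicates.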

Shigella flexneri [7] = test: Antimicrobial activity against Shigella flexneri RCMB 0100542 assessed as diameter of zone inhibition at 5 mg/ml after 24 hrs by agar well diffusion assay; assay type: functional; details: RCMB 0100542, 24 h, read-out: DIZ; in short: as §3
Bacillus subtilis [8] = test: Antimicrobial activity against Bacillus subtilis RCMB 010063 assessed as diameter of zone inhibition at 5 mg/ml after 24 hrs by agar well diffusion assay; assay type: functional; details: RCMB 010063, 24 h, read-out: DIZ; in short: as §3
Candida albicans [9] = test: Antimicrobial activity against Candida albicans RCMB 05035 assessed as diameter of zone inhibition at 5 mg/ml after 72 hrs by agar well diffusion assay; assay type: functional; details: RCMB 05035, 72 h, read-out: DIZ
In short: (§4)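 Fungi (1 x10^6 CFU/mL, 100 µL) were spread on Sabouraud dextrose agar. 10 mm wells were loaded with 100 µL of test solution at 5 mg/mL in DMSO, or amphotericin B standard at 1 mg/mL. A DMSO negative control was included. Plates were incubated 72 h at 28 °C. Inhibition zone diameter (mm) was recorded as the average of triplicate runs.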

Proteus vulgaris [10] = test: Antimicrobial activity against Proteus vulgaris RCMB 010085 assessed as diameter of zone inhibition at 5 mg/ml after 24 hrs by agar well diffusion assay; assay type: functional; details: RCMB 010085, 24 h, read-out: DIZ; in short: as §3
Proteus vulgaris [11] = test: Antimicrobial activity against Proteus vulgaris RCMB 010085 after overnight incubation by macro-tube dilution technique; assay type: functional; in short: as §1
Bacillus subtilis [12] = test: Antimicrobial activity against Bacillus subtilis RCMB 010063 after overnight incubation by macro-tube dilution technique; assay type: functional; in short: as §1
Klebsiella pneumoniae [13] = test: Antimicrobial activity against Klebsiella pneumoniae RCMB 010093 after overnight incubation by macro-tube dilution technique; assay type: functional; in short: as §1
[14] = tested on: Staphylococcus epidermidis; test: Antimicrobial activity against Staphylococcus epidermidis RCMB 010024 assessed as diameter of zone inhibition at 5 mg/ml after 24 hrs by agar well diffusion assay; assay type: functional; details: RCMB 010024, 24 h, read-out: DIZ; in short: as §3
Aspergillus fumigatus [15] = test: Antimicrobial activity against Aspergillus fumigatus RCMB 02564 assessed as diameter of zone inhibition at 5 mg/ml after 72 hrs by agar well diffusion assay; assay type: functional; details: RCMB 02564, 72 h, read-out: DIZ; in short: as §4
Candida albicans [16] = test: Antimicrobial activity against Candida albicans RCMB 05035 after 72 hrs by macro-tube dilution technique; assay type: functional; details: RCMB 05035, 72 h; in short: as §2
Klebsiella pneumoniae [17] = test: Antimicrobial activity against Klebsiella pneumoniae RCMB 010093 assessed as diameter of zone inhibition at 5 mg/ml after 24 hrs by agar well diffusion assay; assay type: functional; details: RCMB 010093, 24 h, read-out: DIZ; in short: as §3
Aspergillus clavatus [18] = test: Antimicrobial activity against Aspergillus clavatus RCMB 02593 assessed as diameter of zone inhibition at 5 mg/ml after 72 hrs by agar well diffusion assay; assay type: functional; details: RCMB 02593, 72 h, read-out: DIZ; in short: as §4
[19] = tested on: Staphylococcus epidermidis; test: Antimicrobial activity against Staphylococcus epidermidis RCMB 010024 after overnight incubation by macro-tube dilution technique; assay type: functional; in short: as §1
Proteus vulgaris [20] = test: Antimicrobial activity against Proteus vulgaris RCMB 010085 assessed as diameter of zone inhibition at 1 mg/ml after 24 hrs by agar well diffusion assay; assay type: functional, organism-based
In short: (§5)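 Agar well diffusion on nutrient agar spread with 100 µL of bacterial suspension at 1 x10^8 CFU/mL. Wells 10 mm wide were loaded with 100 µL of solution: test compounds at 5 mg/mL in DMSO, ampicillin or gentamycin standards at 1 mg/mL, DMSO negative control. Plates were incubated 24 h at 37 °C, and inhibition zone diameter (mm) was averaged over triplicates.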

Shigella flexneri [21] = test: Antimicrobial activity against Shigella flexneri RCMB 0100542 assessed as diameter of zone inhibition at 1 mg/ml after 24 hrs by agar well diffusion assay; assay type: functional, organism-based; in short: as §5
Klebsiella pneumoniae [22] = test: Antimicrobial activity against Klebsiella pneumoniae RCMB 010093 assessed as diameter of zone inhibition at 1 mg/ml after 24 hrs by agar well diffusion assay; assay type: functional, organism-based; in short: as §5
Aspergillus clavatus [23] = test: Antimicrobial activity against Aspergillus clavatus RCMB 02593 assessed as diameter of zone inhibition at 1 mg/ml after 72 hrs by agar well diffusion assay; assay type: functional; details: RCMB 02593, 72 h, read-out: DIZ
Aspergillus fumigatus [24] = test: Antimicrobial activity against Aspergillus fumigatus RCMB 02564 assessed as diameter of zone inhibition at 1 mg/ml after 72 hrs by agar well diffusion assay; assay type: functional; details: RCMB 02564, 72 h, read-out: DIZ
Candida albicans [25] = test: Antimicrobial activity against Candida albicans RCMB 05035 assessed as diameter of zone inhibition at 1 mg/ml after 72 hrs by agar well diffusion assay; assay type: functional; details: RCMB 05035, 72 h, read-out: DIZ
Candida albicans [26] = test: Potency index, ratio of Amphotericin B IC50 to compound IC50 for Candida albicans RCMB 05035; assay type: functional
Shigella flexneri [27] = test: Potency index, ratio of Gentamycin IC50 to compound IC50 for Shigella flexneri RCMB 0100542; assay type: functional
Proteus vulgaris [28] = test: Potency index, ratio of Gentamycin IC50 to compound IC50 for Proteus vulgaris RCMB 010085; assay type: functional
Aspergillus clavatus [29] = test: Potency index, ratio of Amphotericin B IC50 to compound IC50 for Aspergillus clavatus RCMB 02593; assay type: functional
Staphylococcus aureus [30] = test: Antimicrobial activity against Staphylococcus aureus RCMB 010027 assessed as diameter of zone inhibition at 1 mg/ml after 24 hrs by agar well diffusion assay; assay type: functional; details: RCMB 010027, 24 h, read-out: DIZ
Bacillus subtilis [31] = test: Antimicrobial activity against Bacillus subtilis RCMB 010063 assessed as diameter of zone inhibition at 1 mg/ml after 24 hrs by agar well diffusion assay; assay type: functional; details: RCMB 010063, 24 h, read-out: DIZ
[32] = tested on: Staphylococcus epidermidis; test: Antimicrobial activity against Staphylococcus epidermidis RCMB 010024 assessed as diameter of zone inhibition at 1 mg/ml after 24 hrs by agar well diffusion assay; assay type: functional; details: RCMB 010024, 24 h, read-out: DIZ

| Compound | MIC (Shigella flexneri [1]) [µg/mL] | MIC (Aspergillus clavatus [2]) [µg/mL] | MIC (Aspergillus fumigatus [3]) [µg/mL] | MIC (Staphylococcus aureus [5]) [µg/mL] | zone of inhibition at 5000 µg/mL (Staphylococcus aureus [6]) [mm] | zone of inhibition at 5000 µg/mL (Shigella flexneri [7]) [mm] | zone of inhibition at 5000 µg/mL (Bacillus subtilis [8]) [mm] | zone of inhibition at 5000 µg/mL (Candida albicans [9]) [mm] | zone of inhibition at 5000 µg/mL (Proteus vulgaris [10]) [mm] | MIC (Proteus vulgaris [11]) [µg/mL] | MIC (Bacillus subtilis [12]) [µg/mL] | MIC (Klebsiella pneumoniae [13]) [µg/mL] | zone of inhibition at 5000 µg/mL [14] [mm] | zone of inhibition at 5000 µg/mL (Aspergillus fumigatus [15]) [mm] | MIC (Candida albicans [16]) [µg/mL] | zone of inhibition at 5000 µg/mL (Klebsiella pneumoniae [17]) [mm] | zone of inhibition at 5000 µg/mL (Aspergillus clavatus [18]) [mm] | MIC [19] [µg/mL] | further results |
| --- | --- | --- | --- | --- | --- | --- | --- | --- | --- | --- | --- | --- | --- | --- | --- | --- | --- | --- | --- |
| COc1ccc(C2CC(c3ccc(Oc4ccc5ccccc5n4)cc3)=NN2c2ccccc2)cc1 (centres undefined) | 0.48 (≈ 1.02 µM) | 3.9 (≈ 8.27 µM) | 1.95 (≈ 4.14 µM) | 0.24 (≈ 0.509 µM) | 29 | 23.3 | 28.7 | 23.5 | 24.5 | 9.9 (≈ 21 µM) | 0.06 (≈ 0.127 µM) | 3.9 (≈ 8.27 µM) | 26.2 | 23.5 | 0.48 (≈ 1.02 µM) | 26.1 | 22.9 | 0.24 (≈ 0.509 µM) | Ratio [4]: 2 |
| GENTAMICIN | 0.48 |  |  |  |  |  |  |  |  | 1.95 |  | 0.24 |  |  |  |  |  |  | inhibition zone (IZ) (Proteus vulgaris [20]): 23.4 mm; inhibition zone (IZ) (Shigella flexneri [21]): 24.8 mm; inhibition zone (IZ) (Klebsiella pneumoniae [22]): 26.3 mm |
| C[C@@H]1[C@H](O)[C@@H](C)/C=C/C=C/C=C/C=C/C=C/C=C/C=C/[C@H](O[C@@H]2O[C@H](C)[C@@H](O)[C@H](N)[C@@H]2O)C[C@@H]2O[C@](O)(C[C@@H](O)C[C@@H](O)[C@H](O)CC[C@@H](O)C[C@@H](O)CC(=O)O[C@H]1C)C[C@H](O)[C@H]2C(=O)O [AMPHOTERICIN B] |  | 1.95 (≈ 2.11 µM) | 0.97 (≈ 1.05 µM) |  |  |  |  |  |  |  |  |  |  |  | 0.48 (≈ 0.519 µM) |  |  |  | zone of inhibition at 1000 µg/mL (Aspergillus clavatus [23]): 21.9 mm; zone of inhibition at 1000 µg/mL (Aspergillus fumigatus [24]): 23.7 mm; zone of inhibition at 1000 µg/mL (Candida albicans [25]): 26.4 mm |
| N#Cc1c(-c2ccc(Cl)cc2Cl)nn(-c2ccc3ccccc3n2)c1N | 0.12 (≈ 0.316 µM) | 0.49 (≈ 1.29 µM) | 0.98 (≈ 2.58 µM) | 0.49 (≈ 1.29 µM) | 21.6 | 23.2 | 25.8 | 24.8 | 20.6 | 0.98 (≈ 2.58 µM) | 0.12 (≈ 0.316 µM) | 0.49 (≈ 1.29 µM) | 22.3 | 20.9 | 0.12 (≈ 0.316 µM) | 21.6 | 22.3 | 0.49 (≈ 1.29 µM) | Ratio (Candida albicans [26]): 4; Ratio (Shigella flexneri [27]): 4; Ratio (Proteus vulgaris [28]): 2; Ratio (Aspergillus clavatus [29]): 4 |
| CC1(C)S[C@@H]2[C@H](NC(=O)[C@H](N)c3ccccc3)C(=O)N2[C@H]1C(=O)O [AMPICILLIN] |  |  |  | 0.06 (≈ 0.172 µM) |  |  |  |  |  |  | 0.007 (≈ 0.02 µM) |  |  |  |  |  |  | 0.48 (≈ 1.37 µM) | zone of inhibition at 1000 µg/mL (Staphylococcus aureus [30]): 28.9 mm; zone of inhibition at 1000 µg/mL (Bacillus subtilis [31]): 34.6 mm; zone of inhibition at 1000 µg/mL [32]: 25.4 mm |
